Results collected from several papers.
Each line is one published result; the experiments were not run side by side.
Target: Glycogen synthase kinase-3 beta (GSK3B, Homo sapiens, UniProt P49841)
Action: inhibitor

CCCS(=O)(=O)Nc1ccc(F)c(C(=O)c2c[nH]c3ncc(-c4ccc(Cl)cc4)cc23)c1F
inhibition (enzyme activity; 1 µM): < 20%

CCCCNc1ncc2c(-c3ccc(F)cc3)nn(C[C@H]3CC[C@H](N)CC3)c2n1
inhibition (target engagement in cells; chemoproteomics; 20 mM): 4.2%

CSc1nc(C)c(-c2ccnc(Nc3ccc(N4CCOCC4)cc3)c2)[nH]1
inhibition (enzyme activity; 10 µM): 5.7%

CC/C(=N\NC(=O)NCc1cccc(O)c1)c1ccc(O)c(C)c1O
inhibition (enzyme activity; 0.1 µM): 8.6%

COc1cc2ncnc(Nc3ccc(Oc4ccccc4)cc3C)c2cc1OC
inhibition (enzyme activity; 1 µM): -2%

Cc1nc(-c2ccc(OCC(C)C)c(C#N)c2)sc1C(=O)O
inhibition (enzyme activity; ADP detection; 100 µM): 66.9%

CN(C)C1CCN(CC#Cc2nn(C3CCCC3)c3nc(NCc4ccccc4)ncc23)C1 (stereo not shown)
inhibition (enzyme activity; FRET; 0.1 µM): -4%

COc1ccc2c(c1)O[C@H]1c3ccc(OC)cc3OC[C@@H]21
inhibition (enzyme activity; ADP detection; 100 µM): 32.9%

CCN(CC)CCNC(=O)c1c(C)[nH]c(/C=C2\C(=O)Nc3ccc(F)cc32)c1C
inhibition (enzyme activity; 10 µM): 3%

COc1cc(-c2coc3cc(OC)c(OC)c(OC)c3c2=O)cc(OC)c1OC
inhibition (enzyme activity; ADP detection; 100 µM): 3%

O=C(CSc1nc2nccnc2c(=O)n1CCc1ccccc1)Nc1nccs1
inhibition (enzyme activity; 10 µM): -5%

O=C1CN(/N=C/c2ccc(-c3ccc([N+](=O)[O-])cc3)o2)C(O)=N1
inhibition (enzyme activity; ADP detection; 100 µM): 31.2%

CN(c1ncccc1CNc1nc(Nc2ccc3c(c2)CC(=O)N3)ncc1C(F)(F)F)S(C)(=O)=O
inhibition (enzyme activity; 1 µM): 92.7%
